Assay [1] concerns the target T1, CREB-binding protein (Homo sapiens, UniProt Q92793). As to the kind of experiment: Inhibition of CBP BRD (unknown origin) by TR-FRET assay.
Target sequence in this assay (Q92793 whole entry): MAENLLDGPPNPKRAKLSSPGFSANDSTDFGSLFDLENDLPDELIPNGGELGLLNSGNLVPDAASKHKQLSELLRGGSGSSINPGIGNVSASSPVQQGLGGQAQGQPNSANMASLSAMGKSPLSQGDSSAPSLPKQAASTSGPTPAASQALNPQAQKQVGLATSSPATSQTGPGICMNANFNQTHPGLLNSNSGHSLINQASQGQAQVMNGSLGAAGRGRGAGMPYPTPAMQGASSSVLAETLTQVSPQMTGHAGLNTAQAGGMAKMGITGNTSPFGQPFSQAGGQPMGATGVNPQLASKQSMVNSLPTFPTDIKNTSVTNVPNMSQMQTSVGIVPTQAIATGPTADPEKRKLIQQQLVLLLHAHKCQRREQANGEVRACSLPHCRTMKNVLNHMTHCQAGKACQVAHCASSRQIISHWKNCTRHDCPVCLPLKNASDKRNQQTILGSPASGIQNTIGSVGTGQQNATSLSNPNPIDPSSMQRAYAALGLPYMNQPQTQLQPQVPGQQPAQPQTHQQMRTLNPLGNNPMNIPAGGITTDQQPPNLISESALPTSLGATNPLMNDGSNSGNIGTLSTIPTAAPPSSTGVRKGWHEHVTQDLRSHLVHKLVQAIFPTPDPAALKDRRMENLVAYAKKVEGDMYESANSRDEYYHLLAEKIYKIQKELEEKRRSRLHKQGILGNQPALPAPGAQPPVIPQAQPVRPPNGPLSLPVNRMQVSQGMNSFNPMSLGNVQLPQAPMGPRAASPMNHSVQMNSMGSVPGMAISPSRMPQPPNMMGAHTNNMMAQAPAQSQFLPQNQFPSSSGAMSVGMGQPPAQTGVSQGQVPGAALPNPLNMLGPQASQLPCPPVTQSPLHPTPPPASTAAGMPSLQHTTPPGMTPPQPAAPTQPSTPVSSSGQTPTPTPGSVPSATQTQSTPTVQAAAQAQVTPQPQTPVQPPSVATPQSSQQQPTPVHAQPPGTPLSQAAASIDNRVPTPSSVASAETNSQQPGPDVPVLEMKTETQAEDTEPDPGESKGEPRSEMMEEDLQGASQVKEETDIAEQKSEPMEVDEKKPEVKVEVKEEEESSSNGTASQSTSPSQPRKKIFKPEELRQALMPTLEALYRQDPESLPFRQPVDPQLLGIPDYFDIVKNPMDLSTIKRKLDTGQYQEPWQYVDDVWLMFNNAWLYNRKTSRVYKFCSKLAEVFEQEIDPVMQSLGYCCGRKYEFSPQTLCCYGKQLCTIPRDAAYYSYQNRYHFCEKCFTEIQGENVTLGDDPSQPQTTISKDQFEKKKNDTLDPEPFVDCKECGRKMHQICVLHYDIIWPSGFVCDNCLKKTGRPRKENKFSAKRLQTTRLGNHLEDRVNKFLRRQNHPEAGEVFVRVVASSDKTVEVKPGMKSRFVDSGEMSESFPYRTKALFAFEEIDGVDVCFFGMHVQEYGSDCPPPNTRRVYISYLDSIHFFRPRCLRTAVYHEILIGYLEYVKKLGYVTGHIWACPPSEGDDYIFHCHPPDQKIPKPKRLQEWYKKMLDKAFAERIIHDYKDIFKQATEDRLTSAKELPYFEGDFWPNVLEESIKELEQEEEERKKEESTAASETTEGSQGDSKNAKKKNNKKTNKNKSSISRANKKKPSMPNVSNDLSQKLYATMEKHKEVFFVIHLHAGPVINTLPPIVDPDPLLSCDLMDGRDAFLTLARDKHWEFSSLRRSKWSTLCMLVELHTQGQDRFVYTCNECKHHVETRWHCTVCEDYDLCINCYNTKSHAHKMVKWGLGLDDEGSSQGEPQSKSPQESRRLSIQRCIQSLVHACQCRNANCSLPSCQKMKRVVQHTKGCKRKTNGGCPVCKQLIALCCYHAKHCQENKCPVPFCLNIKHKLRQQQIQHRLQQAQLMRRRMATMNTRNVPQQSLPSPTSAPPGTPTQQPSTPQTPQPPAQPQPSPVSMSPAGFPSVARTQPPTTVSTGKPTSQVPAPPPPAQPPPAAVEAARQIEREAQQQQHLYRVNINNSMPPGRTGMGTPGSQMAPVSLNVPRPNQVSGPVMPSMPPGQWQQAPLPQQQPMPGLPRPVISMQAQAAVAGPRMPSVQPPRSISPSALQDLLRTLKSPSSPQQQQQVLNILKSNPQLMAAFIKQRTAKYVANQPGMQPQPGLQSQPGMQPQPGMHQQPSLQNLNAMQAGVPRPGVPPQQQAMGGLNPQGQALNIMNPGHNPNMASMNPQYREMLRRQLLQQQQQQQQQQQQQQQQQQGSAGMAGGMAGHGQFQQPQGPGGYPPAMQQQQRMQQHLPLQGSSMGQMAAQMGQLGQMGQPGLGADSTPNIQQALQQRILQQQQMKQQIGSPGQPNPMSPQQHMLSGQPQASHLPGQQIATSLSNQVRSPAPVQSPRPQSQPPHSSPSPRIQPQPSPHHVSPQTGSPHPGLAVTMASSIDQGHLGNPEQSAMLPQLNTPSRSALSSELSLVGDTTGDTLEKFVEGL
Assay [2] has as its system MV4-11. The experiment in a line: Antiproliferative activity against human MV4-11 cells at 1.56 uM incubated for 6 days relative to control. The format is functional. The settings on record: MV4-11, 144 h, time 6 day. The method in brief:
(§1)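 MV4-11 AML cells exposed to test agent at 6.25 or 1.56 µM for 6 days; viability read as percent growth inhibition versus control; inhibition rates are means of at least two determinations.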

Assay [3] relates to MV4-11. The experiment in a line: Antiproliferative activity against human MV4-11 cells at 6.25 uM incubated for 6 days relative to control. The format is functional. The settings on record: MV4-11, 144 h, time 6 day. The gist of the method:
as §1

Assay [4] relates to MV4-11. The experiment in a line: Antiproliferative activity against human MV4-11 cells incubated for 6 days relative to control. As to conditions: MV4-11, 144 h. The format is functional, cell-based. The method in brief: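 MV4-11 cells treated for 6 days; IC50 derived for agents giving over 50% growth inhibition at 1.56 µM; values reported with ± error.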
Assay [5] has as its target T1, CREB-binding protein. As to the kind of experiment: Inhibition of GST-tagged CBP BRD (unknown origin) incubated for 30 mins by HTRF assay.
Target sequence in this assay (Q92793 whole entry): as above
Assay [6] has as its target T2, Bromodomain-containing protein 4 (Homo sapiens, UniProt O60885). The experiment in a line: Inhibition of BRD4 BD2 (unknown origin) by ALPHAScreen assay.
Assay [7] deals with T2, Bromodomain-containing protein 4. The experiment in a line: Inhibition of BRD4 BD1 (unknown origin) by ALPHAScreen assay.
The species entered for assay [8] is Homo sapiens. As to the kind of experiment: Selectivity index, ratio of IC50 for BR4 BD1 (unknown origin) to IC50 for CBP BRD (unknown origin).
The species entered for assay [9] is Homo sapiens. The experiment in a line: Selectivity index, ratio of IC50 for BR4 BD2 (unknown origin) to IC50 for CBP BRD (unknown origin).
Assay [10] deals with T1, CREB-binding protein. The experiment in a line: Inhibition of CBP in human MV4-11 cells assessed as decrease in c-myc protein expression incubated for 12 hrs by Western blot analysis. The format is cell-based. As to conditions: dose microM 0.25-2, time 12.0 hrs. The gist of the method:
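MV4-11 cells treated at 0, 0.25, 0.5, 1 and 2 µM for 12 h; c-Myc protein level assessed by Western blot.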
Target sequence in this assay (Q92793 2-2442 limits assumed): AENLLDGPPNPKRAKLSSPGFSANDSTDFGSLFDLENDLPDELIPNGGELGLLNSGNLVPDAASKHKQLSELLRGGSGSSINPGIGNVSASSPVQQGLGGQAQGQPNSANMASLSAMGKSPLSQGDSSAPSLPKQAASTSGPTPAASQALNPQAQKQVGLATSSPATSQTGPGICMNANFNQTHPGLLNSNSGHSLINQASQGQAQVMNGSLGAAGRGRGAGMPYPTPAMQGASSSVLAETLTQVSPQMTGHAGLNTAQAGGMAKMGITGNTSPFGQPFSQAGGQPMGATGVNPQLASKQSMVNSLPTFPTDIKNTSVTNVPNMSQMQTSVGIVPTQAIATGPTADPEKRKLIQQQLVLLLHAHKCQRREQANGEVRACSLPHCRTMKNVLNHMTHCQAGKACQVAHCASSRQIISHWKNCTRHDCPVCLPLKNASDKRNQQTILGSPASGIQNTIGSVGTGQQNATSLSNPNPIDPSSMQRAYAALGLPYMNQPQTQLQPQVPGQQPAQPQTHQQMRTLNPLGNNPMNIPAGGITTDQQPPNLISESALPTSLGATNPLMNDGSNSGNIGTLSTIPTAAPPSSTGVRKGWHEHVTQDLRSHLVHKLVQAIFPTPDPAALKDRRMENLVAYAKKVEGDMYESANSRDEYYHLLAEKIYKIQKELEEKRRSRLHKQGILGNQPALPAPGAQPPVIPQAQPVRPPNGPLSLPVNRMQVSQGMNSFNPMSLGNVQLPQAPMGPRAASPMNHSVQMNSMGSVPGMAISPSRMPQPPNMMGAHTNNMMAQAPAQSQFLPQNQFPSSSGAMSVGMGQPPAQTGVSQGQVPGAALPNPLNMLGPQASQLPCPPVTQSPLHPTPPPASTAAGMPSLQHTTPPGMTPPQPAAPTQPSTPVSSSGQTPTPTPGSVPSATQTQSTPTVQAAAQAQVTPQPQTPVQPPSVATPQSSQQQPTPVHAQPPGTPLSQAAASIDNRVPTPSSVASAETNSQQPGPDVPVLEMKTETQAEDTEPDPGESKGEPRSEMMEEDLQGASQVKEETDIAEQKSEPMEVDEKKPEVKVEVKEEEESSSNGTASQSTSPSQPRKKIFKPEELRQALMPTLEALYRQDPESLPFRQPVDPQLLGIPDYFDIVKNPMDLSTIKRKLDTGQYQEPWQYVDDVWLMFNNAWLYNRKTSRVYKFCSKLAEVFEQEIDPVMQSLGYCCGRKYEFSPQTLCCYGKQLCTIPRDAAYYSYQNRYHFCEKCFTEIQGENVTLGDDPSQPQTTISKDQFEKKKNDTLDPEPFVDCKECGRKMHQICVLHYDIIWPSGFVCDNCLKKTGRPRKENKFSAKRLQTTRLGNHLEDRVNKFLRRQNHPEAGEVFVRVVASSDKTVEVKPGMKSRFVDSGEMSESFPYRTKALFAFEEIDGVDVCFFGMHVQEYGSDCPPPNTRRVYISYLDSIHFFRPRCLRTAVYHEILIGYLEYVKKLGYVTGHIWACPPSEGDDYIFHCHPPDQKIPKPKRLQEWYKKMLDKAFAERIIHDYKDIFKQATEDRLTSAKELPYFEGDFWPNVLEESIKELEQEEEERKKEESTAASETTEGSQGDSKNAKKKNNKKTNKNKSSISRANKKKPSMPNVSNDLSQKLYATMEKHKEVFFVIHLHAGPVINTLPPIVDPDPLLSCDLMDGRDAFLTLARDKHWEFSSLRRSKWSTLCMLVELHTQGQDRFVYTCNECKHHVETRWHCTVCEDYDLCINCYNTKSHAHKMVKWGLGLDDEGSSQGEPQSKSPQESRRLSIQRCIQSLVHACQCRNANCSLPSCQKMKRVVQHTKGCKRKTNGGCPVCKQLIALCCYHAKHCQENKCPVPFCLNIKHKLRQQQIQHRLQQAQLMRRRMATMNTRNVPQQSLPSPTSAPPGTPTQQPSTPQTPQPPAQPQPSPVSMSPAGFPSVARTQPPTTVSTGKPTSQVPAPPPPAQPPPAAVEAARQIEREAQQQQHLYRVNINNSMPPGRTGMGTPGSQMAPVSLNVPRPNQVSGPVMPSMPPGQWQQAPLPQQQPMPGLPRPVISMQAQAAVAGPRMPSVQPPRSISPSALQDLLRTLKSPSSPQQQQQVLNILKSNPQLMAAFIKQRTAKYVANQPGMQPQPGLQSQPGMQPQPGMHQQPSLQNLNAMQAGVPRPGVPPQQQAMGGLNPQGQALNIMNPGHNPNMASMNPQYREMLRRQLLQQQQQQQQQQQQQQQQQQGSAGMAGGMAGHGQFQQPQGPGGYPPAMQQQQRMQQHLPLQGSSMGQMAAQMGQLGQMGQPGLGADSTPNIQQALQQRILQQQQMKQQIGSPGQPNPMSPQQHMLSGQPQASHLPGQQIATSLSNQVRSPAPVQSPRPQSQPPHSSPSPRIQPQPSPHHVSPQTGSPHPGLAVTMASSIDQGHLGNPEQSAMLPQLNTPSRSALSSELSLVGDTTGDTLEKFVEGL

The target in assay [11] is T1, CREB-binding protein. The experiment in a line: Binding affinity to CBP BRD (unknown origin) by microscale thermophoresis assay.
Target sequence in this assay (Q92793 whole entry): as the sequence (Q92793 whole entry) above

From ChEMBL document CHEMBL4699476, “Structure-based drug optimization and biological evaluation of tetrahydroquinolin derivatives as selective and potent CBP bromodomain inhibitors” (Bioorg Med Chem Lett, 2020) come the findings set out here.

Turning to `CNC(=O)N1CCCc2ccc(NC(=O)c3ccc(-c4ccn(S(C)(=O)=O)n4)cc3)cc21`, the IC50 at CREB-binding protein [1] was found to be 74.4 nM. The same compound came in with an inhibition at 1.56 µM with MV4-11 [2] of 8.81%. The compound further had an inhibition at 6.25 µM in the assay on MV4-11 [3] of 57.2%.

As to `CNC(=O)N1CCCc2ccc(NC(=O)c3ccc(-c4cccnc4)cc3)cc21`, the figures for the IC50 at CREB-binding protein [1] and in the assay on MV4-11 [4] were 53.7 nM and 1160 nM, respectively. The compound also returned an inhibition at 1.56 µM with MV4-11 [2] of 62.5%. The compound further gave an inhibition at 6.25 µM in the assay with MV4-11 [3] of 92.1%.

As for `CNC(=O)N1CCCc2ccc(NC(=O)c3ccc(-c4ccn(C)n4)cc3)cc21`, the values for the 50% inhibitory concentration (IC50) at CREB-binding protein [1] and in the assay on MV4-11 [4] were 40.2 nM and 830 nM, respectively. Moreover, testing at 1.56 µM in the assay with MV4-11 [2] gave an inhibition of 72.2%. In the assay on MV4-11 [3], the inhibition at 6.25 µM turned out to be 97%.

Consider `CNC(=O)N1CCCc2ccc(NC(=O)c3cccc(-c4ccccc4)c3)cc21`, for which the half-maximal inhibitory concentration (IC50) on CREB-binding protein [5] amounted to 8410 nM. In the assay on MV4-11 [2], this compound gave an inhibition at 1.56 µM of 10.7%. Testing at 6.25 µM in the assay with MV4-11 [3] gave an inhibition of 60.4%.

The compound `CNC(=O)N1CCCc2ccc(NC(=O)c3cccc(-c4cnn(S(C)(=O)=O)c4)c3)cc21` returned an IC50 at CREB-binding protein [1] of 286 nM. The compound also returned an inhibition at 1.56 µM in the assay with MV4-11 [2] of 1.6%. The compound also came in with an inhibition at 6.25 µM in the assay on MV4-11 [3] of 18%.

Regarding `CNC(=O)N1CCCc2ccc(NC(=O)c3ccccc3-c3ccccc3)cc21`, the IC50 at CREB-binding protein [5] is 213 nM. In addition, in the assay on MV4-11 [2], the inhibition at 1.56 µM turned out to be 2.83%. This compound also registered an inhibition at 6.25 µM in the assay with MV4-11 [3] of 1.39%.

As for `CNC(=O)N1CCCc2ccc(NC(=O)c3cccc(-c4cnn(C(C)=O)c4)c3)cc21`, at CREB-binding protein [1], the half-maximal inhibitory concentration (IC50) was 76.5 nM. In the assay with MV4-11 [2], the inhibition at 1.56 µM was found to be 33.5%. For the same compound, testing at 6.25 µM in the assay on MV4-11 [3] gave an inhibition of 82%.

Regarding `CNC(=O)N1CCCc2ccc(NC(=O)c3cccc(-c4cc[nH]n4)c3)cc21`, the 50% inhibitory concentration (IC50) on CREB-binding protein [1] is 92.9 nM. The compound also registered an inhibition at 1.56 µM in the assay with MV4-11 [2] of 27.3%. For the same compound, at 6.25 µM the inhibition in the assay with MV4-11 [3] was 89.7%.

In the case of `CNC(=O)N1CCCc2ccc(NC(=O)c3cccc(-c4cnn(C)c4)c3)cc21`, the results for the IC50 at CREB-binding protein [1] and in the assay with MV4-11 [4] were 55.4 nM and 1040 nM, respectively. Further, in the assay with MV4-11 [2], the inhibition at 1.56 µM stood at 71.2%. Further, in the assay with MV4-11 [3], the inhibition at 6.25 µM was determined as 93.5%.

Consider `CNC(=O)N1CCCc2ccc(NC(=O)c3ccc(-c4ccn(C(C)=O)n4)cc3)cc21`, for which the half-maximal inhibitory concentration (IC50) on CREB-binding protein [1] was determined as 52.3 nM. The same compound displayed an inhibition at 1.56 µM in the assay on MV4-11 [2] of 35.8%. Further, the inhibition at 6.25 µM in the assay with MV4-11 [3] worked out at 91.3%.

In the case of `CNC(=O)N1CCCc2ccc(NC(=O)c3cccc(-c4ccn(S(C)(=O)=O)n4)c3)cc21`, the IC50 on CREB-binding protein [1] turned out to be 103 nM. The compound also returned an inhibition at 1.56 µM with MV4-11 [2] of 4.03%. In the assay with MV4-11 [3], this compound returned an inhibition at 6.25 µM of 37%.

Take `CNC(=O)N1CCCc2ccc(NC(=O)c3ccc(-c4cc[nH]n4)cc3)cc21`: the IC50 at CREB-binding protein [1] was found to be 19.5 nM; in assay [6] it was 19000 nM; in the assay with MV4-11 [4] it was 550 nM; in assay [7], 8400 nM. Further, the Ratio IC50 in the assay filed under Homo sapiens [8] and in the assay listed under Homo sapiens [9] was above 400 in each case. In addition, the inhibition entry on CREB-binding protein [10] is “Dose-dependent effect”. In the assay on MV4-11 [2], this compound registered an inhibition at 1.56 µM of 92.5%. The compound also yielded an inhibition at 6.25 µM with MV4-11 [3] of 99.1%. Further, the affinity on CREB-binding protein [11], expressed as Kd, was 25.4 nM.

Take `CNC(=O)N1CCCc2ccc(NC(=O)c3ccc(-c4cn[nH]c4)cc3)cc21`: the IC50 on CREB-binding protein [1] was 47.7 nM; with MV4-11 [4], 870 nM. Moreover, the inhibition at 1.56 µM in the assay with MV4-11 [2] stood at 73.5%. Moreover, in the assay on MV4-11 [3], the inhibition at 6.25 µM turned out to be 98.3%.

In the case of `C[C@@H]1CC(=O)Nc2cccc(-c3ccc4c(c3)c(-c3cnn(C)c3)nn4C)c2N1`, the concentration for half-maximal inhibition (IC50) in assay [6] worked out at 18800 nM; in assay [7], 12000 nM.

With `COC(=O)N1CCCc2ccc(NC(=O)C3CC=CCC3C(=O)O)cc21` (centres undefined), the IC50 at CREB-binding protein [5] came to 2300 nM.

`CNC(=O)N1CCCc2ccc(NC(=O)c3ccc(-c4ccncc4)cc3)cc21` had an IC50 on CREB-binding protein [1] of 89.2 nM. In the assay on MV4-11 [2], the inhibition at 1.56 µM was determined as 37.6%. In the assay on MV4-11 [3], this compound displayed an inhibition at 6.25 µM of 88.7%.

As for `CNC(=O)N1CCCc2ccc(NC(=O)c3cccc(-c4ccn(C)n4)c3)cc21`, the IC50 on CREB-binding protein [1] came to 45.7 nM; in the assay with MV4-11 [4], 980 nM. In the assay on MV4-11 [2], this compound had an inhibition at 1.56 µM of 70.5%. Moreover, in the assay with MV4-11 [3], the inhibition at 6.25 µM was 99.5%.

With `CNC(=O)N1CCCc2ccc(NC(=O)c3ccc(-c4ccccn4)cc3)cc21`, the IC50 at CREB-binding protein [1] worked out at 102 nM. In the assay with MV4-11 [2], this compound showed an inhibition at 1.56 µM of 31.9%. In the assay with MV4-11 [3], this compound yielded an inhibition at 6.25 µM of 79.2%.

Consider `CNC(=O)N1CCCc2ccc(NC(=O)c3ccc(-c4cnn(S(C)(=O)=O)c4)cc3)cc21`, for which the IC50 on CREB-binding protein [1] came out at 93.1 nM. The compound also had an inhibition at 1.56 µM in the assay with MV4-11 [2] of 4.5%. In the assay with MV4-11 [3], this compound had an inhibition at 6.25 µM of 40.2%.

As to `CNC(=O)N1CCCc2ccc(NC(=O)c3ccc(-c4cnn(C(C)=O)c4)cc3)cc21`, the IC50 on CREB-binding protein [1] came to 85.2 nM. The compound also gave an inhibition at 1.56 µM in the assay on MV4-11 [2] of 23.9%. In addition, the inhibition at 6.25 µM in the assay on MV4-11 [3] worked out at 83.8%.

In turn, `CNC(=O)N1CCCc2ccc(NC(=O)c3cccc(-c4ccn(C(C)=O)n4)c3)cc21` showed an IC50 on CREB-binding protein [1] of 94.6 nM. At 1.56 µM the inhibition in the assay with MV4-11 [2] was 27.6%. This compound also registered an inhibition at 6.25 µM with MV4-11 [3] of 87.6%.

Consider `CNC(=O)N1CCCc2ccc(NC(=O)c3ccc(-c4ccccc4)cc3)cc21`, for which the IC50 at CREB-binding protein [1] stood at 195 nM. Besides, the inhibition at 1.56 µM with MV4-11 [2] amounted to 19.6%. The compound further had an inhibition at 6.25 µM in the assay on MV4-11 [3] of 74.3%.

As to `CNC(=O)N1CCCc2ccc(NC(=O)c3ccc(-c4cnn(C)c4)cc3)cc21`, the IC50 on CREB-binding protein [1] was found to be 37.4 nM; in the assay on MV4-11 [4], 730 nM. For the same compound, the inhibition at 1.56 µM in the assay on MV4-11 [2] was determined as 77.3%. The compound also had an inhibition at 6.25 µM with MV4-11 [3] of 94.4%.

As to `CNC(=O)N1CCCc2ccc(NC(=O)c3cccc(-c4ccncc4)c3)cc21`, the half-inhibitory concentration (IC50) on CREB-binding protein [1] and on CREB-binding protein [5] was 63.3 nM throughout.

As to `CNC(=O)N1CCCc2ccc(NC(=O)c3cccc(-c4cn[nH]c4)c3)cc21`, the concentration for half-maximal inhibition (IC50) on CREB-binding protein [1] is 91.3 nM. For the same compound, the inhibition at 1.56 µM in the assay with MV4-11 [2] was determined as 27.9%. In the assay with MV4-11 [3], this compound showed an inhibition at 6.25 µM of 77.7%.
